In ChEMBL document CHEMBL1124262, “Cardiotonic agents. Synthesis and inotropic activity of a series of isoquinolin-3-ol derivatives” (J Med Chem, 1988):

Columns and labels:
[1] = system: Canis familiaris; experiment: Percent change in heart rate (HR) in anesthetized open chest dogs after a iv dose of 1.875 mg/kg; format: functional, Canis lupus familiaris
In short: (§1)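 Anesthetized open-chest dogs, one drug per animal. Compound is in DMF diluted to 10% in saline, or given as the HCl salt in saline. It is infused into the femoral vein by pump at 0.58-2.2 mL/min in 3-4 stepwise cumulative doses, each over 5 min after the prior peak. Readings are CF by right-ventricle strain gauge, dP/dtmax by Millar LV catheter, HR by cardiotachometer and MAP from femoral artery, as % change from predrug control.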

[2] = system: Canis familiaris; experiment: Percent change in left ventricular pressure (dP/dtmax) in anesthetized dog after iv administration at 1.875 mg/kg; format: functional, Canis lupus familiaris, Heart left ventricle; in short: as §1
[3] = system: Canis familiaris; experiment: Percent increase in contractile force (CF) in anesthetized open-chest dogs iv administration of 1.875 mg/kg; format: functional, Canis lupus familiaris
In short: (§2)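 Anesthetized open-chest dogs. After a right thoracotomy, contractile force was recorded by a Walton Brodie strain gauge sutured to the right ventricle at 100 g baseline tension. Compound was given iv by infusion pump into a femoral vein, one drug per animal, in three to four stepwise increasing doses. Each dose ran over 5 min, starting once the previous dose's effect peaked. Values are % increase over predrug control vs cumulative mg/kg dose.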

[4] = system: Canis familiaris; experiment: Percent change in mean arterial blood pressure (MAP) in anesthetized open chest dogs iv administration at 1.875 mg/kg; format: functional, Canis lupus familiaris; in short: as §1
[5] = system: Canis familiaris; experiment: Change in heart rate of anaesthetized, open chest dogs following 0.875 mg/kg i.v. administration.; format: functional, Canis lupus familiaris; conditions: route intravenous; in short: as §1
[6] = system: Canis familiaris; experiment: Change in heart contractile force of anaesthetized, open chest dogs following 0.875 mg/kg i.v. administration.; format: functional, Canis lupus familiaris; conditions: route intravenous; in short: as §1
[7] = system: Canis familiaris; experiment: Percent change in mean arterial blood pressure (MAP) in anesthetized open chest dogs iv administration at 0.875 mg/kg; format: functional, Canis lupus familiaris; in short: as §1
[8] = system: Canis familiaris; experiment: Change in left ventricular pressure of anaesthetized, open chest dogs following 0.875 mg/kg i.v. administration.; format: functional, Canis lupus familiaris, Heart left ventricle; conditions: route intravenous; in short: as §1
[9] = system: Canis familiaris; experiment: Percent change in heart rate (HR) in anesthetized open chest dogs after a iv dose of 0.375 mg/kg; format: functional, Canis lupus familiaris; in short: as §1
[10] = system: Canis familiaris; experiment: Percent increase in contractile force (CF) in anesthetized open-chest dogs iv administration of 0.375 mg/kg; format: functional, Canis lupus familiaris; in short: as §2
[11] = system: Canis familiaris; experiment: Percent change in mean arterial blood pressure (MAP) in anesthetized open chest dogs iv administration at 0.3750 mg/kg; format: functional, Canis lupus familiaris; conditions: dose 0.375 mg/kg; in short: as §1
[12] = system: Canis familiaris; experiment: Percent change in left ventricular pressure (dP/dtmax) in anesthetized dog after iv administration at 0.375 mg/kg; format: functional, Canis lupus familiaris, Heart left ventricle; in short: as §1
[13] = system: Canis familiaris; experiment: Percent change in mean arterial blood pressure (MAP) in anesthetized open chest dogs iv administration at 0.8750 mg/kg; format: functional, Canis lupus familiaris; conditions: dose 0.875 mg/kg; in short: as §1
[14] = system: Canis familiaris; experiment: 50% increase in contractile force in one to three anesthetized dogs administered intravenously; format: functional; conditions: Canis lupus familiaris, iv
In short: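 Anesthetized dogs (one to three). Compound is infused iv in three to four stepwise increasing doses, each over 5 min once the previous effect has peaked. Contractile force is recorded with a Walton Brodie strain gauge on the right ventricle. The dose (μg/kg) giving a 50% rise over control CF is read from the dose-response curve, graphically (n < 3) or by linear regression (n ≥ 3).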

[15] = biological target: Phosphodiesterase 3 (Homo sapiens, UniProt Q14432+Q13370); experiment: Inhibition of phosphodiesterase fraction III in anesthetized open chest dogs; format: functional, Canis lupus familiaris; conditions: target entry is the homologue from another species
In short: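 Enzyme is dog heart PDE-III, the third DEAE-cellulose fraction eluted at 800 mM sodium acetate. Compounds are tested at 0.01–1000 μM with 0.25 μM cAMP containing [³H]cAMP, in 0.05 M Tris-HCl pH 7.4 with 5 mM MgCl2. The reaction is stopped by heat, then snake venom converts product to adenosine. [³H]adenosine is counted by scintillation after Dowex separation. IC50 comes from ≥2 determinations, each in duplicate.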

| SMILES | Change [1] | Increase [2] | Increase [3] | Change [4] | Change [5] | Increase [6] | Increase [8] | other results |
| --- | --- | --- | --- | --- | --- | --- | --- | --- |
| COC(=O)CCc1c(O)nc(C(C)C)c2cc(OC)c(OC)cc12 | 7% | 17% | 15% | 3% |  |  |  |  |
| CNC(=O)c1c(O)nc(C)c2cc(OC)c(OC)cc12 | 0% | 17% | 2% | 4% |  |  |  |  |
| COc1ccc2cc(O)nc(C)c2c1OC |  |  |  |  | 10% | 62% | 51% | Change [7]: -6% |
| COC(=O)Oc1cc2cc(OC)c(OC)cc2c(C)n1 |  |  |  |  |  |  |  | Change [9]: 19%; Increase [10]: 119%; Change [11]: -8%; Increase [12]: 66% |
| COC(=O)CCc1c(O)nc(C)c2cc3c(cc12)OCO3 |  |  |  |  | 38% | 131% | 118% | Change [13]: -21% |
| CNC(=O)CCc1c(O)nc(C)c2cc(OC)c(OC)cc12 | 7% |  | 62% | -5% |  |  | 40% |  |
| COC(=O)CCc1c(O)ncc2cc3c(cc12)OCO3 | 6% | 28% | 26% | 0% |  |  |  |  |
| COc1cc2c(C)nc(O)c(CCC(=O)O)c2cc1OC | 5% | 42% | 75% | -3% |  |  |  |  |
| COc1cc2c(C)nc(O)c(CC(C)C)c2cc1OC | 10% | 25% | 39% | -6% |  |  |  |  |
| Br.COc1cc2c(C)nc(O)c(Br)c2cc1OC |  |  |  |  | 26% | 128% | 25% | ED50 [14]: 0.185 mg/kg; Change [13]: -40%; IC50 [15]: 10 µM |
| CCOc1cc2c(C)nc(O)cc2cc1OC |  |  |  |  | 22% | 197% | 88% | Change [7]: -10% |
| CCOc1cc2cnc(O)cc2cc1OC | 7% | 32% | 34% | 0% |  |  |  |  |
| CCOc1cc2cc(O)nc(C)c2cc1OCC |  |  |  |  | 15% | 84% | 42% | Change [13]: -11% |
| Cc1nc(O)c(Cl)c2cc3c(cc12)OCO3 | 28% | 51% | 88% | -22% |  |  |  |  |
| COc1cc2c(C)nc(O)c(Cl)c2cc1OC |  |  |  |  | 29% | 89% | 88% | ED50 [14]: 0.12 mg/kg; Change [13]: 1%; IC50 [15]: 62 µM |
| COc1cc2c(C)nc(O)c(CCC(N)=O)c2cc1OC | 11% | 29% | 49% | -9% |  |  |  |  |
| COC(=O)CCc1c(O)ncc2cc(OC)c(OC)cc12 |  |  |  |  | 7% | 53% | 24% | Change [13]: -4% |
